Data reported in ChEMBL document CHEMBL2424525, “Synthesis of 3'-azido-2',3'-dideoxy-5-fluorouridine phosphoramidates and evaluation of their anticancer activity” (Eur J Med Chem, 2013).

How the values were obtained:
Format in all cases: functional, cell-based
[1] = system: MCF7; assay: Cytotoxicity against human MCF7 cells after 72 hrs by SRB assay; details: MCF7, 72 h
In short: (§1)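 SRB assay. HeLa and KB cells were grown in RPMI 1640 and MCF-7 cells in DMEM. Cells were fixed with 50% trichloroacetic acid for 1 h at 4 °C, then washed with distilled water. Unbound dye was removed with 1% acetic acid and plates were air dried overnight. OD read at 490 nm. Survival was taken as % absorbance of untreated control. Cytarabine served as internal standard. Three independent experiments.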

[2] = system: KB; assay: Cytotoxicity against human KB cells after 72 hrs by SRB assay; in short: as §1
[3] = system: HeLa; assay: Cytotoxicity against human HeLa cells after 72 hrs by SRB assay; in short: as §1

Row | SMILES | IC50 [1] [µM] | IC50 [2] [µM] | IC50 [3] [µM]
1 | [N-]=[N+]=NCCCCNP(=O)(OC[C@H]1O[C@@H](n2cc(F)c(=O)[nH]c2=O)C[C@@H]1N=[N+]=[N-])Oc1ccc(Cl)cc1 (stereo not given in full) | 22.4 | 46.6 | 35.5
2 | CCCNP(=O)(OC[C@H]1O[C@@H](n2cc(F)c(=O)[nH]c2=O)C[C@@H]1N=[N+]=[N-])Oc1ccc(Cl)cc1 (stereo not given in full) | 27.2 | 26.9 | 25.9
3 | CNP(=O)(OC[C@H]1O[C@@H](n2cc(F)c(=O)[nH]c2=O)C[C@@H]1N=[N+]=[N-])Oc1ccc(Cl)cc1 (stereo not given in full) | 4.42 | 8.64 | 8.43
4 | [N-]=[N+]=NCCCNP(=O)(OC[C@H]1O[C@@H](n2cc(F)c(=O)[nH]c2=O)C[C@@H]1N=[N+]=[N-])Oc1ccc(Cl)cc1 (stereo not given in full) | 33.1 | 99.3 | 96.2
5 | COC(=O)[C@H](C)NP(=O)(OC[C@H]1O[C@@H](n2cc(F)c(=O)[nH]c2=O)C[C@@H]1N=[N+]=[N-])Oc1ccc(Cl)cc1 (stereo not given in full) | 38.4 | > 100 | 38.4
6 | [N-]=[N+]=N[C@H]1C[C@H](n2cc(F)c(=O)[nH]c2=O)O[C@@H]1CO | 10.3 | 8.11 | 11.1
7 | O=c1[nH]cc(F)c(=O)[nH]1 [FLUOROURACIL] | 6.53 | 4.84 | 6.23
8 | C#CCNP(=O)(OC[C@H]1O[C@@H](n2cc(F)c(=O)[nH]c2=O)C[C@@H]1N=[N+]=[N-])Oc1ccc(Cl)cc1 (stereo not given in full) | 5.41 | 3.81 | 4.21
9 | O=c1[nH]c(=O)n([C@H]2C[C@H](O)[C@@H](CO)O2)cc1F [FLOXURIDINE] | 12.2 | 8.69 | 6.5
10 | CCNP(=O)(OC[C@H]1O[C@@H](n2cc(F)c(=O)[nH]c2=O)C[C@@H]1N=[N+]=[N-])Oc1ccc(Cl)cc1 (stereo not given in full) | 1.88 | 1.64 | 1.64
11 | CCCCNP(=O)(OC[C@H]1O[C@@H](n2cc(F)c(=O)[nH]c2=O)C[C@@H]1N=[N+]=[N-])Oc1ccc(Cl)cc1 (stereo not given in full) | 41.8 | 38.7 | 32.9
12 | Nc1ccn([C@@H]2O[C@H](CO)[C@@H](O)[C@@H]2O)c(=O)n1 [CYTARABINE] | – | – | 3.54
13 | [N-]=[N+]=N[C@H]1C[C@H](n2cc(F)c(=O)[nH]c2=O)O[C@@H]1COP(=O)(NCC(F)(F)F)Oc1ccc(Cl)cc1 (stereo not given in full) | 23.9 | 40.5 | 43.9
14 | C=CCNP(=O)(OC[C@H]1O[C@@H](n2cc(F)c(=O)[nH]c2=O)C[C@@H]1N=[N+]=[N-])Oc1ccc(Cl)cc1 (stereo not given in full) | 10.4 | 8.59 | 9.98
